Measurements of several laboratories.
Lines come from different studies, so protocols differ.
Target: Serine/threonine-protein kinase Chk2 (CHEK2, Homo sapiens, UniProt O96017)

Compound | assay | setting | remaining binding [%]
O=C(NCCCN1CCOCC1)c1ccc(Nc2nccc(-c3cc4ccccc4s3)n2)cc1 | binding, competition with immobilised ligand | 1 µM | 79
C[C@@H](c1ccc(-n2cnc3c(N)ncnc32)cc1)N1CCc2nn(C)c(Cc3ccccc3)c2C1=O | binding, competition with immobilised ligand | 0.1 µM | 100
COc1ncc2cc3ccccc3nc2c1C#N | cell-free assay, competition with immobilised ligand | 5 µM | 100
CC1CCCN1c1nccc(-c2cnn3ncccc23)n1 (stereo not drawn) | binding | 1 µM | 100
Cc1cc(-n2nc(Cc3cc(F)cc(C(F)(F)F)c3)nc2C)ccc1C(N)=O | cell-free assay, competition with immobilised ligand | 1 µM | 100
Cc1cnc(Nc2ccc(C(=O)N3CCC(N4CCCC4)CC3)cc2)nc1-c1cc2ccccc2s1 | binding, competition with immobilised ligand | 1 µM | 100
CCS(=O)(=O)c1cc2cc(C[C@@](O)(CC(C)(C)c3ccc(F)cc3C(N)=O)C(F)(F)F)[nH]c2cn1 | cell-free assay, competition with immobilised ligand | 1 µM | 84
Nc1ncc2c(n1)-c1c([nH]c3ccc(C#CC4CC4)cc13)CCCC2 | binding, competition with immobilised ligand | 1 µM | 86
O=C(c1ccc(Nc2nccc(-c3cc4ccccc4s3)n2)cc1)N1CCC(N2CCCC2)CC1 | binding, competition with immobilised ligand | 1 µM | 100
CN(CCCC(F)(F)F)c1nccc(-c2cnn3ncccc23)n1 | binding | 1 µM | 99
CO[C@@H](C)c1c(Nc2ccc([C@@H](N(C)C(=O)C3CCS(=O)(=O)CC3)C(F)(F)F)cc2)cnc2cc(Cl)nn12 | cell-free assay, competition with immobilised ligand | 1 µM | 100
COc1cc(C(=O)N2CCC(N3CCN(C)CC3)CC2)ccc1Nc1ncc2c(n1)N(C)c1ccccc1C(=O)N2C | binding, competition with immobilised ligand | 10 µM | 66
COc1cnc(Nc2cccc(S(N)(=O)=O)c2)nc1N1CCN(c2ccccc2)C(=O)C1 | binding, competition with immobilised ligand | 1 µM | 86
CN(C)C(=O)Cn1cc(-c2nc(C3(c4ccc(-c5cnc(N)nc5)cc4)CC3)no2)cn1 | cell-free assay, competition with immobilised ligand | 1 µM | 100
C[C@@H]1CCN(c2nccc(-c3cnn4ncccc34)n2)C1 | binding | 1 µM | 71
N#Cc1ccc(Nc2ccc3[nH]c(=O)[nH]c3c2)c(Cl)c1 | cell-free assay, competition with immobilised ligand | 1 µM | 100
CN(C)c1ncc(F)c(-c2cnn3ncccc23)n1 | binding | 1 µM | 100
CCCOc1ccc([C@@H]2[C@@H](C(=O)O)[C@H](c3ccc4c(c3)OCO4)CN2CC(=O)Nc2c(CC)cccc2CC)cc1 | cell-free assay, competition with immobilised ligand | 1 µM | 98
Cc1cnn2ncc(-c3ccnc(N(C)C)n3)c2c1 | binding | 1 µM | 84
CNC(=O)Nc1ccc2c(c1)CC[C@@]21OC(=O)N(CC(=O)N(Cc2ccc(F)cc2)[C@@H](C)C(F)(F)F)C1=O | cell-free assay, competition with immobilised ligand | 1 µM | 100
N[C@@H]1CCN(c2nccc(-c3cnn4ncccc34)n2)C1 | binding | 1 µM | 100
NC(=O)c1nc(Nc2ccccc2)sc1NC(=O)C1CCCCC1 | cell-free assay, competition with immobilised ligand | 10 µM | 2.7
COc1ccnn2ncc(-c3ccnc(N(C)C)n3)c12 | binding | 1 µM | 87
O=C(NCC1CCOCC1)c1n[nH]cc1NC(=O)c1c(F)cccc1F | binding, competition with immobilised ligand | 1 µM | 97
